Measured values published in ChEMBL document CHEMBL1156597, “Structure-activity relationship of kahalalide F synthetic analogues” (J Med Chem, 2008).

Tests used:
SK-MEL-28 = assay: Cytotoxicity against human SK-MEL-28 cells after 48 hrs by SRB assay; type: functional, cell-based; settings: Homo sapiens, SK-MEL-28, 48 h; for CC50: read-out: LC50 (the source's name)
How it was run: (§1)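 Cells grown in RPMI 1640 with 10% FBS and penicillin/streptomycin at 37 °C and 5% CO₂, trypsinized, then seeded at 5 × 10³/well. After 18 h drug-free attachment, samples in DMSO/EtOH/PBS (0.5:0.5:99) were added for 48 h continuous exposure. Cells were fixed with cold TCA (1 h, 4 °C) and stained with SRB (10 min). Tris-solubilized stain read at 490 nm. Triplicate wells, mean ± SD; GI₅₀ derived.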

LoVo [1] = assay: Cytotoxicity against human LoVo cells after 48 hrs by SRB assay; type: functional; settings: for CC50: read-out: LC50 (the source's name)
[2] = Cytotoxicity against human IGROV cells after 48 hrs by SRB assay; type: functional; settings: for CC50: read-out: LC50 (the source's name); how it was run: as §1
LoVo [3] = assay: Cytotoxicity against human doxorubicin resistant LoVo cells after 48 hrs by SRB assay; type: functional; settings: for CC50: read-out: LC50 (the source's name); how it was run: as §1
HeLa = assay: Cytotoxicity against human HeLa cells after 48 hrs by SRB assay; type: functional; settings: for CC50: read-out: LC50 (the source's name); how it was run: as §1
[4] = Cytotoxicity against human IGROV-ET cells after 48 hrs by SRB assay; type: functional; settings: for CC50: read-out: LC50 (the source's name); how it was run: as §1
K562 = assay: Cytotoxicity against human K562 cells after 48 hrs by SRB assay; type: functional; settings: K562, 48 h; for CC50: read-out: LC50 (the source's name); how it was run: as §1
HT-29 = assay: Cytotoxicity against human HT29 cells after 48 hrs by SRB assay; type: functional, cell-based; settings: Homo sapiens, HT-29, 48 h; for CC50: read-out: LC50 (the source's name); how it was run: as §1
SK-BR-3 = assay: Cytotoxicity against human SKBR3 cells after 48 hrs by SRB assay; type: functional; settings: SK-BR-3, 48 h; for GI50: read-out: GI50; for CC50: read-out: LC50 (the source's name); how it was run: as §1
PANC-1 = assay: Cytotoxicity against human PANC1 cells after 48 hrs by SRB assay; type: functional; settings: PANC-1, 48 h, read-out: LC50 (the source's name); how it was run: as §1
A549 = assay: Cytotoxicity against human A549 cells after 48 hrs by SRB assay; type: functional, cell-based; settings: Homo sapiens, A549, 48 h; for GI50: read-out: GI50; how it was run: as §1
[5] = Cytotoxicity against human HeLa-APL cells after 48 hrs by SRB assay; type: functional; how it was run: as §1
LNCaP = assay: Cytotoxicity against human LNcaP cells after 48 hrs by SRB assay; type: functional; settings: for CC50: read-out: LC50 (the source's name); how it was run: as §1
DU-145 = assay: Cytotoxicity against human DU145 cells after 48 hrs by SRB assay; type: functional, cell-based; settings: Homo sapiens, DU-145, 48 h; for GI50: read-out: GI50; for CC50: read-out: LC50 (the source's name); how it was run: as §1

Row | Structure (SMILES) | CC50 (SK-MEL-28) [µM] | GI50 (LoVo [1]) [µM] | TGI (LoVo [1]) [µM] | CC50 (LoVo [1]) [µM] | CC50 [2] [µM] | CC50 (LoVo [3]) [µM] | CC50 (HeLa) [µM] | CC50 [4] [µM] | CC50 (K562) [µM] | CC50 (HT-29) [µM] | CC50 (SK-BR-3) [µM] | CC50 (PANC-1) [µM] | LC50 (A549) [µM] | GI50 [5] [µM] | LC50 (concentration giving 50% net cell kill) [5] [µM] | TGI [5] [µM] | CC50 (LNCaP) [µM] | TGI (DU-145) [µM] | GI50 (DU-145) [µM] | CC50 (DU-145) [µM] | further results
1 | C/C=C1\NC(=O)[C@H](Cc2ccccc2)NC(=O)[C@@H](C(C)C)NC(=O)[C@@H]([C@H](C)CC)NC(=O)[C@H](NC(=O)[C@H](NC(=O)[C@H](CCCN)NC(=O)[C@H]2CCCN2C(=O)[C@H](NC(=O)[C@H](CCC2CCCCC2)NC(=O)[C@@H](NC(=O)[C@@H](CC2CCCCC2)NC(=O)CCCC(C)C)[C@@H](C)O)C(C)C)[C@H](C)CC)[C@H](C)OC(=O)[C@H](C(C)C)NC1=O | 1.49 | 2.81 | 3.01 | 3.22 | 7.3 | 9.67 | 1.77 | 0.968 | 1.79 | 2.49 | 0.703 | 1.64 | 1.67 | 4.34 | 1.66 | 3.5 | 1.38 | 2.55 | 3.3 | 1.35 | TGI (SK-MEL-28): 3.09 µM; GI50 (SK-MEL-28; read-out: GI50): 3.18 µM; GI50 (LoVo [3]): 1.21 µM; TGI (LoVo [3]): 1.53 µM; GI50 (HeLa): 2.95 µM; TGI (HeLa): 3.51 µM; GI50 (K562): 1.79 µM; TGI (K562): 1.79 µM; GI50 (HT-29): 2.9 µM; TGI (HT-29): 2.7 µM; TGI (SK-BR-3): 1.69 µM; GI50 (SK-BR-3): 2.06 µM; TGI (A549): 3.24 µM; GI50 (A549): 3.6 µM
2 | C/C=C1\NC(=O)[C@H](Cc2ccccc2)NC(=O)[C@@H](C(C)C)NC(=O)[C@@H]([C@H](C)CC)NC(=O)[C@H](NC(=O)[C@H](NC(=O)[C@H](CCCN)NC(=O)[C@H]2CCCN2C(=O)[C@H](NC(=O)[C@@H](NC(=O)[C@H](CCC(=O)O)NC(=O)[C@H](NC(=O)CCCC(C)C)C(C)C)C(C)C)C(C)C)[C@H](C)CC)[C@H](C)OC(=O)[C@H](C(C)C)NC1=O | 1.47 | – | – | 0.292 | 0.483 | 0.294 | 1.1 | 0.639 | 1.96 | 0.422 | 0.356 | 1.74 | 7.08 | 2.06 | 0.956 | 1.89 | 0.838 | 2.63 | 2.48 | 1.37 | GI50 [2]: 0.498 µM; GI50 ([2]; read-out: GI50): 0.857 µM; GI50 (HeLa): 2.55 µM; TGI (HeLa): 2.5 µM; GI50 [4]: 0.849 µM; GI50 ([4]; read-out: GI50): 1.13 µM; TGI (A549): 1.45 µM; GI50 (A549): 1.63 µM; GI50 (LNCaP): 1.07 µM; TGI (LNCaP): 0.949 µM
3 | C/C=C1\NC(=O)[C@H](Cc2ccccc2)NC(=O)[C@@H](C(C)C)NC(=O)[C@@H]([C@H](C)CC)NC(=O)[C@H](NC(=O)[C@H](NC(=O)[C@H](CCCN)NC(=O)[C@H]2CCCN2C(=O)[C@H](NC(=O)[C@@H](NC(=O)[C@@H](NC(=O)[C@H](NC(=O)CC[C@@H](C)CC)C(C)C)[C@@H](C)O)C(C)C)C(C)C)[C@H](C)CC)[C@H](C)OC(=O)[C@H](C(C)C)NC1=O | 1.67 | 0.397 | 0.385 | 0.321 | 1.22 | 1.04 | 1.07 | 0.975 | 2.56 | 2.06 | 0.395 | 2.2 | 1.32 | 1.28 | 1.14 | 1.2 | 2.03 | 2.2 | 1.69 | 0.347 | TGI [2]: 1.02 µM; GI50 ([2]; read-out: GI50): 0.827 µM; GI50 (LoVo [3]): 0.249 µM; TGI (LoVo [3]): 0.25 µM; GI50 [4]: 0.584 µM; GI50 ([4]; read-out: GI50): 0.55 µM; GI50 (K562): 2.07 µM; TGI (K562): 3.76 µM; GI50 (HT-29): 0.73 µM; TGI (HT-29): 1.02 µM; TGI (SK-BR-3): 0.462 µM; GI50 (SK-BR-3): 0.539 µM
